What all share (type): cell-based
Test [1] concerns DLD-1. The test is described as follows: Inhibition of 20S proteasome in human DLD1 cells transfected with 4Ub-Luc gene assessed as bioluminescence induction factor at 0.5 uM after 8 hrs by luciferase reporter gene assay relative to epoxomicin. The gist of the method:
(§1)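 Stably transfected DLD-1 cells expressing 4Ub-Luc reporter, cultured in MEM with 5% heat-inactivated serum. Seeded at 10⁴ cells/well and treated with compound or solvent for 8 h. Luciferase activity in lysates read by luminometer. Induction factor = signal of treated over untreated cells, normalised to epoxomicin at 10^-7 M run in parallel (set to 100). IF ≥10 counted active.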
In general terms: Reporter assays use an easily measured gene product as a stand-in for the process of interest.

Test [2] deals with DLD-1. Nature of the test: Inhibition of 20S proteasome in human DLD1 cells transfected with 4Ub-Luc gene assessed as bioluminescence induction factor at 5 uM after 8 hrs by luciferase reporter gene assay relative to epoxomicin. A digest of the protocol:
as §1

Test [3] relates to DLD-1. Nature of the test: Inhibition of 20S proteasome in human DLD1 cells transfected with 4Ub-Luc gene assessed as bioluminescence induction factor at 1 uM after 8 hrs by luciferase reporter gene assay relative to epoxomicin. The gist of the method: as §1
Test [4] is described as follows: Inhibition of peptide-glutamyl-peptide-hydrolyzing activity of 20S proteasome in human DLD1 cells transfected with 4Ub-Luc gene using Z-Leu-Leu-Glu-AMC as substrate after 6 hrs by spectrofluorometric analysis. Conditions: dld-1. A digest of the protocol: (§2)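 DLD-1 4Ub-Luc cells seeded at 10⁴ cells/well, exposed to compound or solvent for 6 h, then 30 min in reaction buffer (30 mM Tris–HCl pH 7.5, 1 mM ATP). Chymotrypsin-like and PGPH activities read with specific fluorogenic substrates.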

Test [5] has as its system DLD-1. The test is described as follows: Inhibition of 20S proteasome activity in human DLD1 cells transfected with 4Ub-Luc gene assessed as bioluminescence induction factor at 10 uM after 8 hrs by luciferase reporter gene assay relative to epoxomicin. The gist of the method:
as §1

Test [6] in a line: Inhibition of chymotrypsin-like activity of 20S proteasome in human DLD1 cells transfected with 4Ub-Luc gene using Succinyl-Leu-Leu-Val-Tyr-AMC as substrate after 6 hrs by spectrofluorometric analysis. Conditions: dld-1. A digest of the protocol: as §2

Values joined by “and” are separate entries in the source; they are usually repeats but may differ in a detail not shown here. Equal entries are not always repeated.

As to `C=C(C(=O)[C@H](OS(=O)(=O)O)[C@@H](C)[C@H]1[C@@H](OC(C)=O)C[C@@]2(C)[C@@H]3CC[C@H]4[C@H](C)C(=O)C=C[C@@]45C[C@@]35CC[C@]12C)[C@@H](C)COS(=O)(=O)O`, the fold change (FC) with DLD-1 [1] came out at 1; in the test with DLD-1 [2], 1; with DLD-1 [3] it was 1; in the test on DLD-1 [5], 1.1. In addition, the IC50 in test [4] and in test [6] was over 1000 µM each time.
In the case of `C=C(C(=O)[C@H](O)[C@@H](C)[C@H]1[C@@H](OC(C)=O)C[C@@]2(C)[C@@H]3CC[C@H]4[C@H](C)C(=O)C=C[C@@]45C[C@@]35CC[C@]12C)[C@@H](C)COC(=O)CCC(=O)O`, the fold change (FC) in the test on DLD-1 [1] was 6 and 2.6; with DLD-1 [2], 11 and 18; in the test on DLD-1 [3], 62 and 46; in the test on DLD-1 [5], 3.5 and 5. Besides, the IC50 in test [4] came to 47 µM; in test [6], 61 µM.
As for `C=C(C(=O)[C@H](O)[C@@H](C)[C@H]1[C@@H](OC(C)=O)C[C@@]2(C)[C@@H]3CC[C@H]4[C@H](C)C(=O)C=C[C@@]45C[C@@]35CC[C@]12C)[C@@H](C)COCOC(C)=O`, the fold change (FC) in the test on DLD-1 [1] amounted to 1.7; with DLD-1 [2], 34; in the test on DLD-1 [3], 40; in the test with DLD-1 [5] it was 3. Further, the IC50 in test [4] came out at 31 µM; in test [6], 22 µM.
Take `C=C(C(=O)[C@H](OC(C)=O)[C@@H](C)[C@H]1[C@@H](OC(C)=O)C[C@@]2(C)[C@@H]3CC[C@H]4[C@H](C)C(=O)C=C[C@@]45C[C@@]35CC[C@]12C)[C@@H](C)COP(=O)(OCC)OCC`: the fold change (FC) worked out at 3 in the test with DLD-1 [1], 16 with DLD-1 [2], 43 in the test on DLD-1 [3] and 2 in the test on DLD-1 [5]. In addition, the IC50 was determined as 91 µM in test [4] and 19 µM in test [6].
Take `C=C(C(=O)[C@H](OC(C)=O)[C@@H](C)[C@H]1[C@@H](OC(C)=O)C[C@@]2(C)[C@@H]3CC[C@H]4[C@H](C)C(=O)C=C[C@@]45C[C@@]35CC[C@]12C)[C@@H](C)COC`: the fold change (FC) in the test with DLD-1 [1] is 1.4; in the test on DLD-1 [2], 44; in the test with DLD-1 [3], 40. The IC50 in test [4] was 100 µM; in test [6] it was 86 µM.
Take `C=C(C(=O)[C@H](O)[C@@H](C)[C@H]1[C@@H](OC(C)=O)C[C@@]2(C)[C@@H]3CC[C@H]4[C@H](C)C(=O)C=C[C@@]45C[C@@]35CC[C@]12C)[C@@H](C)COC(=O)CNC(=O)OC(C)(C)C`: the results for the fold change (FC) in the test with DLD-1 [2], in the test with DLD-1 [3] and in the test with DLD-1 [5] were 47, 4.8 and 16, respectively. For the same compound, the IC50 in test [4] and in test [6] was over 1000 µM throughout.
Turning to `C=C(C(=O)[C@H](O)[C@@H](C)[C@H]1[C@@H](OC(C)=O)C[C@@]2(C)[C@@H]3CC[C@H]4[C@H](C)C(=O)C=C[C@@]45C[C@@]35CC[C@]12C)[C@@H](C)COC(=O)N1CCN(C)CC1`, the fold change (FC) in the test with DLD-1 [1] is 15.4 and 12; in the test with DLD-1 [2], 7.1 and 4.5; in the test on DLD-1 [3], 69 and 70; with DLD-1 [5], 1.5 and 1.4.
Turning to `COCC(C(=O)[C@H](O)[C@@H](C)[C@H]1[C@@H](OC(C)=O)C[C@@]2(C)[C@@H]3CC[C@H]4[C@H](C)C(=O)C=C[C@@]45C[C@@]35CC[C@]12C)[C@@H](C)CO` (stereo partly drawn), the fold change (FC) amounted to 0.9 in the test on DLD-1 [1], 1.2 with DLD-1 [2], 1.1 in the test with DLD-1 [3] and 2.6 with DLD-1 [5].
For `C=C(C(=O)[C@H](OC(C)=O)[C@@H](C)[C@H]1[C@@H](OC(C)=O)C[C@@]2(C)[C@@H]3CC[C@H]4[C@H](C)C(=O)C=C[C@@]45C[C@@]35CC[C@]12C)[C@@H](C)COC(=O)CNC(=O)OC(C)(C)C`, the fold change (FC) was found to be 43 in the test on DLD-1 [2], 14 in the test with DLD-1 [3] and 10 with DLD-1 [5]. Also, the IC50 in test [4] was over 1000 µM; in test [6] it was 92 µM.
In the case of `C=C(C(=O)[C@H](OC(C)=O)[C@@H](C)[C@H]1[C@@H](OC(C)=O)C[C@@]2(C)[C@@H]3CC[C@H]4[C@H](C)/C(=N/O)C=C[C@@]45C[C@@]35CC[C@]12C)[C@@H](C)CO`, the results for the fold change (FC) in the test on DLD-1 [1], with DLD-1 [2] and with DLD-1 [3] were 1, 103 and 1, respectively.
As to `C=C(C(=O)[C@H](OC(C)=O)[C@@H](C)[C@H]1[C@@H](OC(C)=O)C[C@@]2(C)[C@@H]3[C@H]4O[C@H]4[C@H]4[C@H](C)C(=O)C=C[C@@]45C[C@@]35CC[C@]12C)[C@@H](C)CO`, the values for the fold change (FC) in the test with DLD-1 [2], with DLD-1 [3] and in the test with DLD-1 [5] were 72, 2.8 and 15, respectively. For the same compound, the half-inhibitory concentration (IC50) in test [4] came to 60 µM; in test [6] it was 48 µM.
The like results for `C=C(C(=O)[C@H](OC(C)=O)[C@@H](C)[C@H]1[C@@H](OC(C)=O)C[C@@]2(C)[C@@H]3CC[C@H]4[C@H](C)/C(=N\NC(N)=O)C=C[C@@]45C[C@@]35CC[C@]12C)[C@@H](C)CO` were, in that order, 99, 1.4, 30, 4.1 µM and 8.6 µM.
In the same order, the values of `C=C(C(=O)[C@H](O)[C@@H](C)[C@H]1[C@@H](OC(C)=O)C[C@@]2(C)[C@@H]3CC[C@H]4[C@H](C)C(=O)C=C[C@@]45C[C@@]35CC[C@]12C)C(C)C` are 65, 2.4, 20, over 1000 µM and over 1000 µM.
The like results for `C=C(C(=O)[C@H](OC(C)=O)[C@@H](C)[C@H]1[C@@H](OC(C)=O)C[C@@]2(C)[C@@H]3CC[C@H]4[C@H](C)C(=O)CC[C@@]45C[C@@]35CC[C@]12C)[C@@H](C)CO` were, in that order, 45, 0.9, 48, 13 µM and 17 µM.
In the case of `CC(=O)O[C@H]1C[C@@]2(C)[C@@H]3CC[C@H]4[C@H](C)C(=O)C=C[C@@]45C[C@@]35CC[C@]2(C)[C@H]1[C@H](C)[C@@H](OC(C)=O)C(=O)C=C(C)C`, the fold change (FC) turned out to be 34 in the test with DLD-1 [2], 1.1 with DLD-1 [3] and 44 in the test on DLD-1 [5]. Further, the IC50 in test [4] and in test [6] was over 1000 µM each time.
As for `C=C(C(=O)[C@H](O)[C@@H](C)[C@H]1[C@@H](OC(C)=O)C[C@@]2(C)[C@@H]3CC[C@H]4[C@H](C)C(=O)C=C[C@@]45C[C@@]35CC[C@]12C)[C@@H](C)COC(=O)CN(C)C`, the fold change (FC) is 1.3 with DLD-1 [1]; 35 and 34 in the test on DLD-1 [2]; 22 and 17 in the test with DLD-1 [3]; 6.8 and 4 in the test with DLD-1 [5].
With `C=C(C(=O)[C@H](OC(C)=O)[C@@H](C)[C@H]1[C@@H](OC(C)=O)C[C@@]2(C)[C@@H]3CC[C@H]4[C@H](C)C(=O)C=C[C@@]45C[C@@]35CC[C@]12C)[C@@H](C)COP(=O)(O)O`, the fold change (FC) in the test with DLD-1 [2] was 3 and 4.4; in the test with DLD-1 [3], 0.9 and 1; in the test on DLD-1 [5], 46 and 51. The IC50 in test [4] was over 1000 µM; in test [6] it was 92 µM.
With `C=C(C(=O)[C@H](OC(C)=O)[C@@H](C)[C@H]1[C@@H](OC(C)=O)C[C@@]2(C)[C@@H]3CC[C@H]4[C@H](C)/C(=N\OC)C=C[C@@]45C[C@@]35CC[C@]12C)[C@@H](C)CO`, the fold change (FC) in the test on DLD-1 [2] worked out at 3.4; in the test on DLD-1 [3], 0.7; in the test with DLD-1 [5], 24. Besides, the IC50 in test [4] was 12 µM; in test [6], 11 µM.
`C=C(C(=O)[C@H](OC(=O)CNC(=O)OC(C)(C)C)[C@@H](C)[C@H]1[C@@H](OC(C)=O)C[C@@]2(C)[C@@H]3CC[C@H]4[C@H](C)C(=O)C=C[C@@]45C[C@@]35CC[C@]12C)[C@@H](C)CO`: the fold change (FC) in the test with DLD-1 [1] turned out to be 2; in the test on DLD-1 [2], 36; with DLD-1 [3], 14; with DLD-1 [5] it was 5.
On to `CC(=O)O[C@H]1C[C@@]2(C)[C@@H]3CC[C@H]4[C@H](C)C(=O)C=C[C@@]45C[C@@]35CC[C@]2(C)[C@H]1[C@H](C)[C@@H](O)C(=O)C=C(C)C`, for which the figures for the fold change (FC) in the test on DLD-1 [2], in the test with DLD-1 [3] and with DLD-1 [5] were 5.2, 1.1 and 53, respectively. Also, the IC50 in test [4] and in test [6] was over 1000 µM throughout.
For the compound `C=C(C(=O)[C@H](OC(C)=O)[C@@H](C)[C@H]1[C@@H](OC(C)=O)C[C@@]2(C)[C@@H]3CC[C@H]4[C@H](C)/C(=N/OCc5ccccc5)C=C[C@@]45C[C@@]35CC[C@]12C)[C@@H](C)CO`, the fold change (FC) in the test on DLD-1 [2] was 12; in the test on DLD-1 [3], 0.8; in the test with DLD-1 [5], 5.6. The IC50 in test [4] is 11 µM; in test [6], 10 µM.

Usually IC50 stands for the point on the concentration scale where inhibition reaches its midpoint.

(Values after ChEMBL document CHEMBL1938254, “Semisynthetic neoboutomellerone derivatives as ubiquitin-proteasome pathway inhibitors” (Bioorg Med Chem, 2012).)
